# Assay results published in ChEMBL document CHEMBL4765233, “From Lead to Drug Candidate: Optimization of 3-(Phenylethynyl)-1H-pyrazolo[3,4-d]pyrimidin-4-amine Derivatives as Agents for the Treatment of Triple Negative Breast Cancer” (J Med Chem, 2016).
# The source made the active and inactive calls. No cut-off for these calls is given here.
# How the values were obtained:
# [1] = Inhibition of human recombinant EPHB2 A848S/K918E mutant (560 to end residues) using poly(Glu,Tyr)4:1 as substrate incubated for 40 mins in presence of [gamma33P-ATP] by radiometric scintillation counting analysis
# Procedure, shortened: (§1)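 Radiometric kinase assay run as an external profiling service, with ATP at the Km of each kinase. IC50 values are means of two independent experiments.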
# MDA-MB-231 [2] = test: Induction of apoptosis in human MDA-MB-231 cells assessed as early apoptotic cells at 0.03 uM incubated for 24 hrs by annexin V-FITC and propidium iodide staining based flow cytometry analysis (reference value: 2 %); type: functional
# MDA-MB-231 [3] = test: Induction of apoptosis in human MDA-MB-231 cells assessed as necrotic cells at 0.01 uM incubated for 24 hrs by annexin V-FITC and propidium iodide staining based flow cytometry analysis (reference value: 0.2 %); type: functional
# Mus musculus [4] = test: Reduction in CD31 expression in tumor tissue of SCID mouse xenografted with human MDA-MB-231 cells at 40 mg/kg, po QD for 21 days by immunohistochemical analysis; type: functional, organism-based; conditions: dose 40.0 mg/kg/day, time 21.0 day
# Procedure, shortened: (§2)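 SCID mice carried subcutaneous MDA-MB-231 xenografts (5 × 10^6 cells in 100 μL). Oral dosing in water with 25% PEG400 and 5% DMSO began at 150–200 mm3. Tumours were removed at the end of study, formalin-fixed and paraffin-embedded, then immunostained.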
# MDA-MB-231 [5] = test: Inhibition of MEK phosphorylation in human MDA-MB-231 cells at 0.01 to 0.3 uM incubated for 20 hrs by Western blot analysis; type: cell-based; conditions: dose 0.01-0.3 µM
# Procedure, shortened: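 MDA-MB-231 cells treated with a series of concentrations for 20 h at 37 °C. Cells washed with ice-cold saline and lysed in RIPA buffer with protease cocktail. Lysates cleared at 12000 rpm for 10 min at 4 °C and protein quantified by Bradford. Equal protein separated by SDS-PAGE, transferred to PVDF and probed with antibodies.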
# PLC-PRF-5 = test: Antiproliferative activity against human PLC-PRF-5 cells assessed as reduction in cell viability incubated for 72 hrs by MTT assay; type: functional, cell-based; conditions: PLC-PRF-5, 72 h
# Procedure, shortened: (§3)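 MTT viability assay. ATCC cell lines were grown in designated medium with 10% FBS at 37 °C, 5% CO2. Cells seeded at 1500−30000 per well and incubated 24 h, then exposed to compound (0−10 μg/mL) for 72 h. MTT added for 2−4 h. Formazan dissolved in DMSO (adherent) or acidified SDS overnight (suspension), absorbance read at 570 nm. Triplicates; IC50 calculated.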
# MDA-MB-231 [6] = test: Antiproliferative activity against human MDA-MB-231 cells assessed as reduction in cell viability incubated for 72 hrs by MTT assay; type: functional, cell-based; conditions: MDA-MB-231, 72 h; procedure, shortened: as §3
# MDA-MB-231 [7] = test: Antitumor activity against human MDA-MB-231 cells xenografted in SCID mouse assessed as tumor growth inhibition at 40 mg/kg, po qd for 15 days and measured every 3 days; type: functional; conditions: MDA-MB-231, po, 360 h, time 15 day
# Procedure, shortened: (§4)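 SCID mice (5−6 weeks) injected subcutaneously with 100 μL of cells at 5 × 10^7/mL. At 150−200 mm3 mice randomized, 6 per group. Oral compounds given in water with 25% PEG400 plus 5% DMSO; paclitaxel given 10 mg/kg/week iv. Tumor volume a×b²/2 and body weight measured every 3 days. Inhibition rate (c−d)/c×100% against vehicle control.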
# MDA-MB-231 [8] = test: Induction of apoptosis in human MDA-MB-231 cells assessed as late apoptotic cells at 0.03 uM incubated for 24 hrs by annexin V-FITC and propidium iodide staining based flow cytometry analysis (reference value: 0.85 %); type: functional
# [9] = Metabolic stability in mouse liver microsomes assessed as parent compound remaining at 1 uM measured after 60 mins in presence of NADPH by HPLC-MS/MS analysis; type: ADME, Microsome; conditions: read-out: Stabilty
# Procedure, shortened: (§5)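 Compound at 1 μM incubated with 0.5 mg/mL liver microsomes and 1 mM NADPH. Samples taken at 0, 10, 15, 30, 45 and 60 min and quenched with acetonitrile. After centrifugation, supernatant analysed by HPLC-MS/MS, with percent parent remaining relative to the 0 min area.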
# Mus musculus [10] = test: In vivo inhibition of Src in SCID mouse xenografted with human MDA-MB-231 cells assessed as reduction in phosphorylation of Src in tumor tissue at 40 mg/kg, po QD for 21 days by immunohistochemical analysis; type: functional, organism-based; conditions: dose 40.0 mg/kg/day, time 21.0 day
# Procedure, shortened: (§6)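 Tumors taken from xenografted SCID mice dosed orally at 40 mg/kg/q.d. or given control; mice euthanized at set times. Tumors formalin-fixed and paraffin-embedded, stained by immunohistochemistry for phospho-proteins, and imaged by light microscopy.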
# MDA-MB-435 = test: Antitumor activity against human MDA-MB-435 cells xenografted in SCID mouse assessed as tumor growth inhibition administered orally once daily for 21 days and measured every 3 days; type: functional; conditions: dose 10-40 mg/kg/day, time 21.0 day; procedure, shortened: as §4
# Activated CDC42 kinase 1 = Activated CDC42 kinase 1 (Homo sapiens, UniProt Q07912); test: Inhibition of human recombinant ACK1 (1 to 389 residues) using EFPIYDFLPAKKK as substrate incubated for 40 mins in presence of [gamma33P-ATP] by radiometric scintillation counting analysis; procedure, shortened: as §1
# Sequence of Activated CDC42 kinase 1 (Q07912 whole entry, the tested form may be a part): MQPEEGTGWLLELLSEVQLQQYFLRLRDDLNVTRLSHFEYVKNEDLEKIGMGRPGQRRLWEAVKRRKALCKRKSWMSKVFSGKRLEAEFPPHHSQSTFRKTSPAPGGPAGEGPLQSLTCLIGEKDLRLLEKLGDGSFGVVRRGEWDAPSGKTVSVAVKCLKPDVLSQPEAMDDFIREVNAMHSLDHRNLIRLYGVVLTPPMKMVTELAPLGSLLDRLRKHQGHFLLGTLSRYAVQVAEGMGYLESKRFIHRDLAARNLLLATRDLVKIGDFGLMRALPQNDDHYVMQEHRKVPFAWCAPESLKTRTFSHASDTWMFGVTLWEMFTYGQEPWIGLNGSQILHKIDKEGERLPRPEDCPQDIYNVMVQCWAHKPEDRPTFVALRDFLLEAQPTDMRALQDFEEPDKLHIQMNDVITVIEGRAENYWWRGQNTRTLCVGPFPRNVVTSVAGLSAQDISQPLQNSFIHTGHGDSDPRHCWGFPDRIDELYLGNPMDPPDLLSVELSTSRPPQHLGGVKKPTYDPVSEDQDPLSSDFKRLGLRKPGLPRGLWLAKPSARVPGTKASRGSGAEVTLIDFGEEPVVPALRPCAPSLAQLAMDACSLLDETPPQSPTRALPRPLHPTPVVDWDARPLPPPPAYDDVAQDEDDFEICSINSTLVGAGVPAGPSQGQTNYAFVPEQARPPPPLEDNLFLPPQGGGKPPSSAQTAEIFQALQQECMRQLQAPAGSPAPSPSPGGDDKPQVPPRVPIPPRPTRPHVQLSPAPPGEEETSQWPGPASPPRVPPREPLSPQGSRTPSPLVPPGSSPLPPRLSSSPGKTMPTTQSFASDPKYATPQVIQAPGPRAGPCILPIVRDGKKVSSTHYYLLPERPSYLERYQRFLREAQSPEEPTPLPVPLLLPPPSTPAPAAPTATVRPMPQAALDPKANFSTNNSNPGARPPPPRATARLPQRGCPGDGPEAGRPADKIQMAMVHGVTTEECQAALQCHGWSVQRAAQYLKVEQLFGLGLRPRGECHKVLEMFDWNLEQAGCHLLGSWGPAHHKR
# MDA-MB-231 [11] = test: Induction of apoptosis in human MDA-MB-231 cells xenografted in SCID mouse assessed as increase in cleaved caspase-3 level in tumor tissue at 40 mg/kg, po QD for 21 days by immunohistochemical analysis; type: functional, organism-based; conditions: dose 40.0 mg/kg/day, time 21.0 day; procedure, shortened: as §2
# [12] = target: Platelet-derived growth factor receptor alpha (Homo sapiens, UniProt P16234); test: Inhibition of human recombinant PDGFRalpha (550 to end residues) using poly(Glu, Tyr)4:1 as substrate incubated for 40 mins in presence of [gamma33P-ATP] by radiometric scintillation counting analysis; procedure, shortened: as §1
# Sequence of Platelet-derived growth factor receptor alpha (P16234 whole entry): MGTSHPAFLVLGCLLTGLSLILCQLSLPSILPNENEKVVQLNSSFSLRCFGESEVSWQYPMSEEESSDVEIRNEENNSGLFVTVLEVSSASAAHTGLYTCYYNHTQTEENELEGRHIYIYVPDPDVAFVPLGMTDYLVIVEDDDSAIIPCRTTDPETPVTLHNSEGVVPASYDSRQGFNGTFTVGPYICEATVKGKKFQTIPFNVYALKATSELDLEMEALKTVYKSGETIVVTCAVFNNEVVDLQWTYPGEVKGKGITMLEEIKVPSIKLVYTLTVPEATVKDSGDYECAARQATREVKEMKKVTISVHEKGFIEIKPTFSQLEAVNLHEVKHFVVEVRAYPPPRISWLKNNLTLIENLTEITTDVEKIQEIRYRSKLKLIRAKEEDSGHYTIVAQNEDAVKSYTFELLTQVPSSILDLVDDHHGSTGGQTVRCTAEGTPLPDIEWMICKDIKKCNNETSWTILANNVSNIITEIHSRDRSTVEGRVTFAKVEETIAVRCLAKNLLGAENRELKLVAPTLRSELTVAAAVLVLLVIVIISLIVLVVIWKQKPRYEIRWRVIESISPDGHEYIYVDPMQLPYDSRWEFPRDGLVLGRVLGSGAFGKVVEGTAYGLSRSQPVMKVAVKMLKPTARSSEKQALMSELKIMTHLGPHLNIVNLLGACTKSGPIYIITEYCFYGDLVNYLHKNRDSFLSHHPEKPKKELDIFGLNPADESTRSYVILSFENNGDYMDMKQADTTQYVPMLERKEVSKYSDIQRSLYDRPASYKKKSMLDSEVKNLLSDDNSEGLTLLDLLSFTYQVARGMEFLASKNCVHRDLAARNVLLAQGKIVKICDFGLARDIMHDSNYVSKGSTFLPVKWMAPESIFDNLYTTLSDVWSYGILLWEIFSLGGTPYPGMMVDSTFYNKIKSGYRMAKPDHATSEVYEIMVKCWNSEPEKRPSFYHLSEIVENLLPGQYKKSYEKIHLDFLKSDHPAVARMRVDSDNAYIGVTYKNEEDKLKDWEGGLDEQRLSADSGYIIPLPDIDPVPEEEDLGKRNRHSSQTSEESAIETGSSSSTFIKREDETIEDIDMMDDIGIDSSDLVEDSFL
# [13] = target: Mitogen-activated protein kinase 1 (Homo sapiens, UniProt P28482); test: Inhibition of human full length recombinant ERK2 using myelin basic protein as substrate incubated for 40 mins in presence of [gamma33P-ATP] by radiometric scintillation counting analysis
# Sequence of Mitogen-activated protein kinase 1 (P28482 whole entry): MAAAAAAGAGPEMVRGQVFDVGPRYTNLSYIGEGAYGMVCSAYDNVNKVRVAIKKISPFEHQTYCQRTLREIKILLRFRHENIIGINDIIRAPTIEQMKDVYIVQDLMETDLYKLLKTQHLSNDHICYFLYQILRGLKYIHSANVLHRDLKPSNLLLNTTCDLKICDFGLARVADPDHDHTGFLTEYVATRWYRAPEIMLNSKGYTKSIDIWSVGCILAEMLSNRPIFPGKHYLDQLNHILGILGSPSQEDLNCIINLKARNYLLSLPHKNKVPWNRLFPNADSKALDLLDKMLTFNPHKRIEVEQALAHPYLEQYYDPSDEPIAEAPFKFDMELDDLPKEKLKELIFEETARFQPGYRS
# Mus musculus [14] = test: In vivo inhibition of MEK in SCID mouse xenografted with human MDA-MB-231 cells assessed as reduction in phosphorylation of MEK in tumor tissue at 40 mg/kg, po QD for 21 days by immunohistochemical analysis; type: functional, organism-based; conditions: dose 40.0 mg/kg/day, time 21.0 day; procedure, shortened: as §6
# MDA-MB-231 [15] = test: Induction of apoptosis in human MDA-MB-231 cells assessed as necrotic cells at 0.03 uM incubated for 24 hrs by annexin V-FITC and propidium iodide staining based flow cytometry analysis (reference value: 0.2 %); type: functional
# MDA-MB-231 [16] = test: Induction of apoptosis in human MDA-MB-231 cells assessed as late apoptotic cells at 0.1 uM incubated for 24 hrs by annexin V-FITC and propidium iodide staining based flow cytometry analysis (reference value: 0.85 %); type: functional
# [17] = Half-life in Sprague-Dawley rat at 10 mg/kg, po administered via gavage by LC-MS analysis; type: ADME, organism-based; conditions: in vivo
# [18] = Metabolic stability in rat liver microsomes assessed as parent compound remaining at 1 uM measured after 60 mins in presence of NADPH by HPLC-MS/MS analysis; type: ADME, Microsome; conditions: read-out: Stabilty; procedure, shortened: as §5
smiles,measurement,setting,value
Cc1ccc(NC(=O)c2ccc(C)c(C(F)(F)F)c2)cc1C#Cc1nn([C@H]2CC[C@H](O)CC2)c2ncnc(N)c12,IC50,[1],33 nM
same,Activity,MDA-MB-231 [2],8.02%
same,Activity,MDA-MB-231 [3],0.42%
same,inhibition,Mus musculus [4],Active
same,inhibition,MDA-MB-231 [5],Active
same,IC50,PLC-PRF-5,10000 nM
same,IC50,MDA-MB-231 [6],30 nM
same,inhibition in vivo at 40 mg/kg/day,MDA-MB-231 [7],96.2%
same,Activity,MDA-MB-231 [8],11.2%
same,"remaining at 1 h, 1 µM",[9],> 90%
same,inhibition,Mus musculus [10],Active
same,Activity,MDA-MB-435,Dose-dependent effect
same,IC50,Activated CDC42 kinase 1,175 nM
same,Activity,MDA-MB-231 [11],Active
same,IC50,[12],1290 nM
same,IC50,[13],> 10000 nM
same,inhibition,Mus musculus [14],Active
same,Activity,MDA-MB-231 [15],2.42%
same,Activity,MDA-MB-231 [16],17.35%
same,half-life,[17],18.9 h
same,"remaining at 1 h, 1 µM",[18],> 90%
